{"data": "Experimental data collected from several papers", "cell line": "NCI-H460", "effect on": "cell growth or viability", "note": "Compare with care: the assays were run in different laboratories."}
{"SMILES": "COc1ccc(NC(=O)Nc2ccc(-c3cn(Cc4ccc(Cl)cc4)nn3)cc2)cc1", "technique": "CCK-8", "concentration": "50 µM", "time": "72 h", "measurement": "viability", "result": "86.8%"}
{"SMILES": "COc1cc([C@@H]2c3cc4c(cc3[C@@H](O[C@@H]3O[C@@H]5CO[C@@H](C)O[C@H]5[C@H](O)[C@H]3O)[C@H]3COC(=O)[C@H]23)OCO4)cc(OC)c1O", "technique": "MTS", "time": "72 h", "measurement": "IC50", "result": "0.69 µM"}
{"SMILES": "CCCCCCCCCCCCCCCCCCOc1ccc(CC(=O)OCC[N+](CC)(CC)CC)cc1", "technique": "SRB", "concentration": "10 µM", "measurement": "inhibition", "result": "15.8%"}
{"SMILES": "COc1ccc(NC(=O)Nc2ccc(-c3cn(Cc4cccc(Cl)c4)nn3)cc2)cc1", "technique": "CCK-8", "concentration": "50 µM", "time": "72 h", "measurement": "viability", "result": "87.4%"}
{"SMILES": "O=c1cc(OCc2cc(-c3ccccn3)no2)c2ccccc2o1", "technique": "MTS", "time": "72 h", "measurement": "IC50", "result": "> 100 µM"}
{"SMILES": "CCCCCCCCCCCCCCCCCCOc1cccc(CC(=O)OCC[N+]2(C)CCOCC2)c1", "technique": "SRB", "concentration": "10 µM", "measurement": "inhibition", "result": "1%"}
{"SMILES": "O=C(CSc1nc2ccccc2s1)N/N=C/c1ccc(OCC(=O)Nc2cccc([N+](=O)[O-])c2)cc1", "technique": "MTS", "time": "72 h", "measurement": "IC50", "result": "15.8 µM"}
{"SMILES": "FC(F)(F)c1cc(OCc2cc(-c3ccccc3)no2)c2ccccc2n1", "technique": "MTS", "time": "72 h", "measurement": "IC50", "result": "> 100 µM"}
{"SMILES": "CCCCCCCCCCCCCCCCCCOc1ccccc1CC(=O)OCC[N+](CC)(CC)CC", "technique": "SRB", "concentration": "10 µM", "measurement": "inhibition", "result": "65.4%"}
{"SMILES": "c1ccc(-c2cc(CNc3cccc4cccnc34)on2)cc1", "technique": "MTS", "time": "72 h", "measurement": "IC50", "result": "> 100 µM"}
{"SMILES": "CCCCCCCCCCCCCCCCCCOc1cccc(CC(=O)OCC[N+]2(C)CCCCC2)c1", "technique": "SRB", "concentration": "10 µM", "measurement": "inhibition", "result": "0.88%"}
{"SMILES": "O=c1cc(OCc2cc(-c3ccc(C(F)(F)F)cc3)no2)c2ccccc2o1", "technique": "MTS", "time": "72 h", "measurement": "IC50", "result": "> 100 µM"}
{"SMILES": "COc1ccc(NC(=O)Nc2cccc(-c3cn(Cc4ccc(Cl)cc4)nn3)c2)cc1", "technique": "CCK-8", "concentration": "50 µM", "time": "72 h", "measurement": "viability", "result": "104%"}
{"SMILES": "O=c1cc(OCc2cc(-c3ccc(Cl)cc3Cl)no2)c2ccccc2o1", "technique": "MTS", "time": "72 h", "measurement": "IC50", "result": "> 100 µM"}
{"SMILES": "COc1ccc(NC(=O)Nc2ccc(-c3cn(Cc4ccc(Br)cc4)nn3)cc2)cc1", "technique": "CCK-8", "concentration": "50 µM", "time": "72 h", "measurement": "viability", "result": "86.6%"}
{"SMILES": "CCCCCCCCCCCCCCCCCCOc1ccccc1CC(=O)OCC[N+]1(C)CCCCC1", "technique": "SRB", "concentration": "10 µM", "measurement": "inhibition", "result": "37.8%"}
{"SMILES": "O=C(Nc1ccc(Cl)cc1)Nc1cccc(-c2cn(Cc3cccc(Br)c3)nn2)c1", "technique": "CCK-8", "concentration": "50 µM", "time": "72 h", "measurement": "viability", "result": "88.2%"}
{"SMILES": "O=c1cc(OCc2cc(-c3ccccc3)no2)c2ccccc2o1", "technique": "MTS", "time": "72 h", "measurement": "IC50", "result": "> 100 µM"}
{"SMILES": "C[C@H](Nc1ccc2c(c1)OCCn1cc(N3C(=O)OC[C@H]3C(F)F)nc1-2)C(N)=O", "technique": "ATP luminescence", "time": "5 days", "measurement": "EC50", "result": "2900 nM"}
{"SMILES": "COc1ccc(NC(=O)NCc2cn(Cc3ccccc3C)nn2)cc1", "technique": "CCK-8", "concentration": "50 µM", "time": "72 h", "measurement": "viability", "result": "106%"}
{"SMILES": "O=C(CSc1nc2ccccc2s1)N/N=C/c1ccc(OCC(=O)Nc2ccc([N+](=O)[O-])cc2)cc1", "technique": "MTS", "time": "72 h", "measurement": "IC50", "result": "> 100 µM"}
{"SMILES": "CCCCCCCCCCCCCCCCCCOc1cccc(CC(=O)OCC[N+](C)(C)C)c1", "technique": "SRB", "concentration": "10 µM", "measurement": "inhibition", "result": "2.4%"}
{"SMILES": "COc1ccc(NC(=O)Nc2cccc(-c3cn(Cc4ccc(C)cc4)nn3)c2)cc1", "technique": "CCK-8", "concentration": "50 µM", "time": "72 h", "measurement": "viability", "result": "102%"}
{"SMILES": "CCCCCCCCCCCCCCCCCCOc1ccc(CC(=O)OCC[N+]2(C)CCCC2)cc1", "technique": "SRB", "concentration": "10 µM", "measurement": "inhibition", "result": "0.31%"}
{"SMILES": "COc1ccc(NC(=O)Nc2ccc(-c3cn(Cc4ccc(C)cc4)nn3)cc2)cc1", "technique": "CCK-8", "concentration": "50 µM", "time": "72 h", "measurement": "viability", "result": "83.2%"}
{"SMILES": "N#Cc1ccc(-c2cc(CNc3cccc4cccnc34)on2)cc1", "technique": "MTS", "time": "72 h", "measurement": "IC50", "result": "> 100 µM"}
{"SMILES": "CCCCCCCCCCCCCCCCCCOc1cccc(CC(=O)OCCC[N+](C)(C)C)c1", "technique": "SRB", "concentration": "10 µM", "measurement": "inhibition", "result": "4.47%"}
